Laboratory results published in the EternaBench riboswitch data.

System: MS2 coat protein
Experiment: apparent Kd, MS2 coat protein; higher = weaker binding; RNA-MaP array; FMN 200 µM where present
Procedure, shortened: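 Designs were transcribed by stalled E. coli RNA polymerase on Illumina sequencing-chip clusters. They were titrated with SNAP-549-labelled MS2 coat protein from 0.7 or 1.5 nM, doubling to 3 µM, in 100 mM Tris-HCl pH 7.5, 80 mM KCl, 4 mM MgCl2, BSA, DTT, yeast tRNA and Tween-20, without and then with constant ligand. The apparent Kd is the median of filtered per-cluster fits after normalisation of green signal to red-channel RNA signal and control-cluster median Fmax.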

[1] = designed as: OFF switch for flavin mononucleotide, no ligand
[2] = ligand present: flavin mononucleotide, designed as: OFF switch for flavin mononucleotide
[3] = designed as: ON switch for flavin mononucleotide, no ligand
[4] = ligand present: flavin mononucleotide, designed as: ON switch for flavin mononucleotide

Row | Sequence | apparent Kd [1] | apparent Kd [2] | apparent Kd [3] | apparent Kd [4]
1 | CCAUCGUGUGUGAGGAUAUGCUGGACCUUGGUUCAGCAGAAGGCACAUGAGGAUCACCCAUGUGAAUACGGUGG | 18.9 nM | 32.3 nM | – | –
2 | UUUAUUUUGCAAGGAUAUGUUUAAUUUUAGUUUCCUUACACAUGAGGAUCACCCAUGUUAUACUUACAGAAGGUGCGUAAUUUU | 130 nM | 103 nM | – | –
3 | GGGUACUAGGGAGGAUAUGGGAAGAUACAUGAGGAUCACCCAUGUUUAAGAAUGCCGAGAGGCAACUAGAAGGCCCUAGUACCU | – | – | 428 nM | 19.7 nM
4 | GAAAACGCAGAGGAUAUUCCAGAUCUAAGCUGCGAAGAAGGCUGCACAUGAGGAUCACCCAUGUGGUCUUUAAA | 18.8 nM | 116 nM | – | –
5 | AAUAACAGAGGAUAUACUGUUUUAUGUGUUUAUUGUUUUAAACAUGAGGAUCACCCAUGUAGAAGGCUGAAUAA | 27.4 nM | 27.8 nM | – | –
6 | AAUAAGCAAGGAUAUACGACGCAGAGCGUCAGUGGGCGAUGACAUGAGGAUCACCCAUGUAGAAGGUGCACAUC | 93.9 nM | 208 nM | – | –
7 | CUUUUGUGAGGAUAUCUGUAGUAAAAAAAUAAAAUUACUACUGAGAAGGCACAUGAGGAUCACCCAUGUUCCUC | 39.6 nM | 181 nM | – | –
8 | GGAUGACAAAGUCAUCCUAAACGAACAUGAGGAUCACCCAUGUAGGAUAUGCUACACAAAGUGUAGCAGAAGGACAUGUGCCUU | 37.1 nM | 269 nM | – | –
9 | AUGGAUAUCACAGGAUAUGCUAUGGAUACCAUAGCAGAAGGGUGAUCCAUCCUAUGUAAAUACAUGAGGAUCACCCAUGUGUCC | – | – | 50 nM | 35.7 nM
10 | AACUCACAUGAGGAUCACCCAUGUGAGGAUAUAUAAAUAUAUAUGUUAUUGUAUGUUUGUAGAAGGCGCGUGAU | 38.6 nM | 43.1 nM | – | –
11 | ACGGAACAUGAGGAUCACCCAUGUAUCCGAAAUAUGGACUCACAGGAUAUCCAGAGUUGCCAAUCGGAGAAGGGUGACUCCAGA | – | – | 12.8 nM | 9.91 nM
12 | GGUUACAAGUAAGGAUAUGUAUAUGAAACAUAUACAGAAGGUACAUGAGGAUCACCCAUGUUCUUGCAAAGCGAAUAUGUAACC | 15.1 nM | 18.6 nM | – | –
13 | UUCAGGGAUCAAGGAUAUCUAUAAUCAUGCGGACAUGAGGAUCACCCAUGUUGAUUACCCAUGAGGGAGAAGGUGAACAUGAGG | – | – | 40.1 nM | 16.7 nM
14 | GGUCGUCAAGUCAGGAUAUCGUAUAGUAGAUAUAACGAGAAGGGACAUGAGGAUCACCCAUGUCGUCUCAUCAG | 19 nM | 29 nM | – | –
15 | ACCUUACAUGAGGAUCACCCAUGUCAGGAUAUCUCGGACGGCUGAAAACCAACCGUCCAGAGAAGGGACGAGGA | 13.1 nM | 15.2 nM | – | –
16 | GUAGCAUGCCAAGGAUAUUCAUAUAGUAGGCAAACAUGAGGAUCACCCAUGUAAUGAGAGCAGUGGGAGAAGGUGGGAUGCUAC | – | – | 51.5 nM | 31.9 nM
17 | GGCAGCGGACAAGGAUAUAAGACGCAGACCAAAUUAGAAGGUGUUAUCUGGCAAUGCGAAAGCAGACAUGAGGAUCACCCAUGU | – | – | 66.3 nM | 65.1 nM
18 | UUGAAUUGAAACAUGAGGAUCACCCAUGUGUCAUAAUUGACAUAGGAUAUGUUUAUACUUUUAAAACAGAAGGAUGACGAUACU | – | – | 14.1 nM | 9.68 nM
19 | AACAGGACAGGAUAUACAUGAGGAUCACCCAUGUAGGAAACAAGCAGAGUACCAAAAAGUAGAAGGGUCAUGGA | 60.2 nM | 79.5 nM | – | –
20 | AUUAAUAAUCGAGGAUAUCACGUCGAAUAGACGUGAGAAGGCGAUCAUAACAUGAGGAUCACCCAUGUAUUACAUGAAGUUAAU | – | – | 27.5 nM | 23.9 nM
21 | GGGCGGCGAGGAUAUGCAGGGCGGGCGCGCGGGCGCGCGCGACAUGAGGAUCACCCAUGUAGAAGGCGCCGGGC | 19.1 nM | 129 nM | – | –

Row | Sequence | apparent Kd [1] | apparent Kd [2] | apparent Kd [3] | apparent Kd [4]
22 | GGGUGACAUGAGGAUCACCCAUGUCAGGAUAUGGGCCCGGGUUUGAAAGGGCCCGGGCCCAGAAGGGACUGCCC | 55.3 nM | 127 nM | – | –
23 | UUACUAUUGCAGAAGGCGCAAUAAUAUAUAAAGUGAGGAUAUGCAACAUGAGGAUCACCCAUGUUUCACCCAUAUGAGGAUCAC | 6.93 nM | 7.32 nM | – | –
24 | GUAAACCUAGGAUAUACAUGAGGAUCACCCAUGUAUUGAUCGUGCGGCUGUUCCGGAGGUAGAAGGAGGAACCU | 20.7 nM | 34.2 nM | – | –
25 | UUUUUGUCAGGAUAUGAGUAGUAGUACUAUUGUUUUAUUAUUUAGAAGGGACAUGAGGAUCACCCAUGUUUCUC | 14.9 nM | 15.9 nM | – | –
26 | GUGUACGGAGGAUAUAUGUGGGCAGCAUACGCUGCAGCUUCACAUGAGGAUCACCCAUGUAGAAGGCUGUGCAC | 23.2 nM | 131 nM | – | –
27 | UUGAUUAUACAAGGAUAUCAAUUGUAUACAAGUCUUACAUGAGGAUCACCCAUGUUAAAUUUUUUUGAGAAGGUGUGUUGUCAG | – | – | 33.9 nM | 28.5 nM
28 | CUUAUGUAAGGAUAUCAGUAGUAAAAAAAUAAAAUUACUACUGAGAAGGUACAUGAGGAUCACCCAUGUAUCAA | 27.6 nM | 30.4 nM | – | –
29 | GCAAAGCCUGACAUGAGGAUCACCCAUGUUAGAUUGUUAUGUCAGGAUAUUGUCUAGAAACUAGACAAGAAGGGAUGCUUUGCA | – | – | 463 nM | 27.3 nM
30 | GGGCUCGUCGUAAACGACAUGAGGAUCACCCAUGUUGGGCACAGAAGGGCCUUCAUUCGGAUCAGGCAGGAUAUGUAUCUAACA | 5.09 nM | 5.32 nM | – | –
31 | GCACGGCGUGUAGGAUAUGCAUAGCAUUGCUAUGCAGAAGGACAUGAGGAUCACCCAUGUAUGUAUUCCAUACAUUUCCCGUGC | 6.42 nM | 7.31 nM | – | –
32 | AACAGUACAGGAUAUACAUGAGGAUCACCCAUGUGAGAAACCACUGGCGUACCAGAAAGUAGAAGGGUACUGGA | 79.7 nM | 97.8 nM | – | –
33 | GUAGAGUAAGGAUAUACAGAAUAGGAUAGAAUGGUUAGAAUGUAGAAGGUACAUGAGGAUCACCCAUGUAAUGU | 19.7 nM | 18.4 nM | – | –
34 | AUGGUGACGUAGAAGGGUGACAUGAGGAUCACCCAUGUGCCGAUAUAUCUCGAGAUAUGUCGGCCACAGGAUAUACGUGCCAUC | – | – | 150 nM | 158 nM
35 | GGUCGUCUCAUUAACAUGAGGAUCACCCAUGUCAAAAGACAUGAGGAUAUGGAUCCUAAUUGGAUCCAGAAGGCAUGGACGACC | – | – | 1110 nM | 60.4 nM
36 | UUUUUACUUGCAGGAUAUGGAGACAUGAGGAUCACCCAUGUAUGAGGAGCUAAAUUAUGCUGUGGCCAGAAGGGUAUUGUUCUU | – | – | 66.6 nM | 58.8 nM
37 | CUCACGUUAGUAGGAUAUCCGACAUGAGGAUCACCCAUGUCACUACGCCUCUAGGGAAGGUGUAAGGAGAAGGGCUGAUAAAUA | – | – | 174 nM | 98 nM
38 | GGUGGCGCCUAGAAGGCCGGCCAAGAAGGAGCCGGAGGAUAUAGGCCUACAUGAGGAUCACCCAUGUGGCUUAGUCAUAUGGUU | 22.4 nM | 120 nM | – | –
39 | AAAGCAAUGUCAUGCUCACCGGACAGAAGGCAAUGUGGGCAGCCCGACAUGAGGAUCACCCAUGUUGAGGAUAUGUCCCGUCCU | 2.53 nM | 2.54 nM | – | –
40 | CGAGCCGGCACUGAGGAUAUUCAUAUUUAAACAUGAGGAUCACCCAUGUAGGCCAGAAGGCCUUGGGAGAAGGCAGGUCGGCUCC | – | – | 379 nM | 27.2 nM
41 | AUGUCGCUAGGAGGAUAUACAUGAUCUCGCACAUGUACCGCUCACGCCACAUGAGGAUCACCCAUGUAGAAGGCCUAGAGAGGU | 18.6 nM | 54.8 nM | – | –
42 | AAUAUGUUGCAGAAGGUUAUAUUUUUUUAGUACCUCAUUACAUGAGGAUCACCCAUGUAAAUGAUGAAGGAUAUGCAAUAUAUU | 19.3 nM | 16.4 nM | – | –
